According to ChEMBL document CHEMBL3352152, “Indolylmethylene benzo[h]thiazolo[2,3-b]quinazolinones: synthesis, characterization and evaluation of anticancer and antimicrobial activities” (Bioorg Med Chem Lett, 2014):

Assays:
[1] = system: Pseudomonas aeruginosa; experiment: Antibacterial activity against Pseudomonas aeruginosa MTCC 4673 at 150 ug/ml after 24 hrs by agar well diffusion assay; format: functional; conditions: MTCC 4673, 24 h, read-out: IZ
In short: (§1)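 Agar well diffusion screen against the two Gram-positive strains (S. aureus, S. pyogenes) and the two Gram-negative strains (P. aeruginosa, K. pneumoniae). Streptomycin was the reference drug. Activity was read as zone of inhibition (mm).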

[2] = system: Nakaseomyces glabratus; experiment: Antifungal activity against Candida glabrata MTCC3019 at 150 ug/ml after 48 hrs by agar well diffusion method; format: functional; conditions: MTCC3019, 48 h, read-out: IZ
In short: (§2)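 Antifungal screen by agar well diffusion against C. albicans, C. glabrata, A. niger and A. parasiticus. Clotrimazole was the standard drug. Activity was recorded as zone of inhibition (ZOI, mm).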

[3] = system: HepG2; experiment: Anticancer activity against human HepG2 cells assessed as cell viability after 48 hrs by MTT microcultured tetrazolium assay; format: functional, cell-based; conditions: HepG2, 48 h
In short: (§3)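 MTT-microcultured tetrazolium viability read-out in MCF-7 and HepG2 cells exposed to test samples. Surviving fraction was plotted against drug concentration to give survival curves, and IC50 was taken from these curves.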

[4] = system: Candida albicans; experiment: Antifungal activity against Candida albicans MTCC 183 at 150 ug/ml after 48 hrs by agar well diffusion method; format: functional; conditions: MTCC 183, 48 h, read-out: IZ; in short: as §2
[5] = system: Klebsiella pneumoniae; experiment: Antibacterial activity against Klebsiella pneumoniae MTCC 109 at 150 ug/ml after 24 hrs by agar well diffusion assay; format: functional; conditions: MTCC 109, 24 h, read-out: IZ; in short: as §1
[6] = system: Aspergillus parasiticus; experiment: Antifungal activity against Aspergillus parasiticus MTCC 8850 at 150 ug/ml after 48 hrs by agar well diffusion method; format: functional; conditions: MTCC 8850, 48 h, read-out: IZ; in short: as §2
[7] = system: MCF7; experiment: Anticancer activity against human MCF7 cells assessed as cell viability after 48 hrs by MTT microcultured tetrazolium assay; format: functional, cell-based; conditions: MCF7, 48 h; in short: as §3
[8] = system: Streptococcus pyogenes; experiment: Antibacterial activity against Streptococcus pyogenes MTCC 1926 at 150 ug/ml after 24 hrs by agar well diffusion assay; format: functional; conditions: MTCC 1926, 24 h, read-out: IZ; in short: as §1
[9] = system: Aspergillus niger; experiment: Antifungal activity against Aspergillus niger MTCC 282 at 150 ug/ml after 48 hrs by agar well diffusion method; format: functional; conditions: MTCC 282, 48 h, read-out: IZ; in short: as §2
[10] = system: Staphylococcus aureus; experiment: Antibacterial activity against Staphylococcus aureus MTCC 96 at 150 ug/ml after 24 hrs by agar well diffusion assay; format: functional; conditions: MTCC 96, 24 h, read-out: IZ; in short: as §1

| Structure (SMILES) | zone of inhibition at 150 µg/mL [1] [mm] | zone of inhibition at 150 µg/mL [2] [mm] | IC50 [3] [µM] | zone of inhibition at 150 µg/mL [4] [mm] | zone of inhibition at 150 µg/mL [5] [mm] | zone of inhibition at 150 µg/mL [6] [mm] | IC50 [7] [µM] | zone of inhibition at 150 µg/mL [8] [mm] | zone of inhibition at 150 µg/mL [9] [mm] | zone of inhibition at 150 µg/mL [10] [mm] |
| --- | --- | --- | --- | --- | --- | --- | --- | --- | --- | --- |
| Cc1[nH]c2ccccc2c1/C=c1\sc2n(c1=O)C(c1ccc(Cl)cc1)C1=C(N=2)c2ccccc2CC1 (stereo not given) | 17 | 19 | 69.8 | 16 | 8 | 14 | 166 | 8 | 14 | 13 |
| COc1ccc2c(c1)CCC1=C2N=c2s/c(=C\c3c[nH]c4ccccc34)c(=O)n2C1c1ccc(Cl)cc1 (stereo not given) | 8 | 14 | 34.9 | 8 | 8 | 10 | 23.5 | 8 | 8 | 8 |
| COc1ccc2c(c1)CCC1=C2N=c2s/c(=C\c3c[nH]c4ccc(C)cc34)c(=O)n2C1c1cccc([N+](=O)[O-])c1 (stereo not given) | 8 | 12 | 51.6 | 8 | 17 | 8 | > 200 | 17 | 8 | 17 |
| COc1ccc2c(c1)CCC1=C2N=c2s/c(=C\c3c(C)[nH]c4ccccc34)c(=O)n2C1c1ccc(F)cc1 (stereo not given) | 13 | 8 | 73.8 | 8 | 16 | 8 | 82.4 | 8 | 12 | 13 |
| O=c1/c(=C/c2c[nH]c3ccccc23)sc2n1C(c1cccc([N+](=O)[O-])c1)C1=C(N=2)c2ccccc2CC1 (stereo not given) | 8 | 10 | 199 | 8 | 8 | 12 | > 200 | 8 | 12 | 8 |
| COc1ccc2[nH]cc(/C=c3\sc4n(c3=O)C(c3ccc(Cl)cc3)C3=C(N=4)c4ccccc4CC3)c2c1 (stereo not given) | 14 | 16 | 27.7 | 15 | 8 | 18 | 20.7 | 8 | 18 | 14 |
| COc1ccc2c(c1)CCC1=C2N=c2s/c(=C\c3c[nH]c4ccccc34)c(=O)n2C1c1ccc(F)cc1 (stereo not given) | 21 | 8 | 25.8 | 8 | 17 | 10 | 67.3 | 8 | 10 | 21 |
| COc1ccc2c(c1)CCC1=C2N=c2s/c(=C\c3c[nH]c4ccc(Br)cc34)c(=O)n2C1c1ccc(F)cc1 (stereo not given) | 22 | 10 | 22.1 | 8 | 18 | 8 | 8.96 | 8 | 8 | 22 |
| COc1ccc(C2C3=C(N=c4s/c(=C\c5c[nH]c6ccccc56)c(=O)n42)c2ccc(OC)cc2CC3)cc1 (stereo not given) | 8 | 20 | 61.1 | 18 | 15 | 18 | 54.4 | 18 | 18 | 17 |
| COc1ccc(C2C3=C(N=c4s/c(=C\c5c[nH]c6ccc(Br)cc56)c(=O)n42)c2ccc(OC)cc2CC3)cc1 (stereo not given) | 8 | 12 | 8.6 | 8 | 8 | 10 | 7.72 | 8 | 8 | 8 |
